Screening results: PubChem BioAssay, several laboratories
Shown are actives, neighbours in structure and some others; about 1.7% of the full set was active somewhere.
HNF4A DNA FP = change in binding of human HNF4 alpha to DNA | AID 1224865 | P41235 | HNF4a-FITC DNA binding, fluorescence polarization, 1 h | actives 0.3% (n = 360,000) | activity change, % at 10 µM; in the data active means activity change above about 30%, passing the limit was not always enough
CSN inh = CSN deneddylation inhibition; Q92905; Purified CSN, SCF-Nedd8-OG deneddylation, fluorescence polarization; inhibition, % at 12.5 µM; actives 0.38% (n = 360,000); AID 651999;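 active means pattern-corrected inhibition above about 35%, with an unprinted fluorescence ratio check between 0.5 and 1.5, limit read from the data, passing the limit was not always enough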;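 further: 0% = enzyme with substrate and 100% = substrate without enzyme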
Target sequence (Q92905 whole entry, looked up, one chain of several): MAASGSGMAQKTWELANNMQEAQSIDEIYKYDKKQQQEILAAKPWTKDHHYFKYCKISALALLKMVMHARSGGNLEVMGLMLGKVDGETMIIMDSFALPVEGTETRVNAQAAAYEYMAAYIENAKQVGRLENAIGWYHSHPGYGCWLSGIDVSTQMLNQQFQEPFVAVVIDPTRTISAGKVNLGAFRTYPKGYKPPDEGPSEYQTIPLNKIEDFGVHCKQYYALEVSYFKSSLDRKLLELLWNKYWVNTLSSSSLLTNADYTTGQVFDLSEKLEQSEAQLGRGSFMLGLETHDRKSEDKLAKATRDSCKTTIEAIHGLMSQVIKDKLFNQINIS
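Test system: Human Csn5 produced in HEK293T cells | Compound: 12.5 µM single point | Times: 90 min, room temperature | Signal: Fluorescence polarization readout | Read-out basis: % inhibition of substrate cleavage by Csn5 | Controls: no-enzyme wells high, enzyme-with-substrate wells low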
TPT1 inhibitor = C. albicans TPT1 enzyme inhibition; recombinant caTPT1, FP RNA substrate dephosphorylation; inhibition, % at 5 µM; actives 0.81% (n = 300,000);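 active means inhibition above the mean of all tested compounds plus 3 SD, set per screening campaign, cut at about 24% in these data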;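 further: plate controls were DMSO alone for no effect and ferristatin control at 100 nM for full effect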
IDE cell activ = boosts human insulin-degrading enzyme activity in HEK cells | P14735 | activation, % at 5.96 µM | AID 493087 | FAbeta-B cleavage, fluorescence polarization; 0% vehicle, 100% cell-free pure enzyme wells | actives 0.073% (n = 340,000);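 active means activation above the mean of all tested compounds plus 3 SD, set per screening campaign, cut at about 17% in these data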
Rpn11 inh = blocks the human proteasome subunit Rpn11; O00487; human 26S proteasome, Ub4-pepOG fluorescence polarization; 20S core pre-blocked with epoxomicin; inhibition, % at 20 µM; actives 0.59% (n = 360,000); AID 588493;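 active means inhibition at 20 µM, scaled to each plate's controls, above about 33%, limit read from the data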
Target sequence (O00487 whole entry, looked up): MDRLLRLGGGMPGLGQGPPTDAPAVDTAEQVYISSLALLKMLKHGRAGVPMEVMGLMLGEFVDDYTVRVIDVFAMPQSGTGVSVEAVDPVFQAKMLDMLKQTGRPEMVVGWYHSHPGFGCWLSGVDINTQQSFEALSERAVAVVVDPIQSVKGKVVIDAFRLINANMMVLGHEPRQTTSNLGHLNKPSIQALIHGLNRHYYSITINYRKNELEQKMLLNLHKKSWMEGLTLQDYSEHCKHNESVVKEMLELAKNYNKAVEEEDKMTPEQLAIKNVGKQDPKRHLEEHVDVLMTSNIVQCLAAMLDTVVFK
IDE inh = inhibits human insulin-degrading enzyme in HEK cells; P14735; FAbetaB cleavage, fluorescence polarization; inhibition, % at 5.59 µM; actives 0.41% (n = 320,000);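 active means percent inhibition above the average of all tested compounds plus 3 SD, set per screening campaign, cut at about 16% in these data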;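 further: IDE supplied by intact live HEK cells; FP after avidin binding of uncleaved biotin substrate so inhibition keeps polarization high; 0% = DMSO wells and 100% = 60 µM reference IDE inhibitor Ii1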
TPT1 inh confirm = TPT1 (C. albicans) inhibition, confirmation | shares compounds with TPT1 inhibitor | recombinant caTPT1, fluorescence polarization, RNase T1 coupled | inhibition, % at 5 µM | actives 74% (n = 2,400);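 active means inhibition above the primary screen limit, the mean inhibition of all tested compounds plus 3 SD, cut at about 25% in these data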
RNase T1 counter = counter-screen for TPT1 inhibitors: inhibitors of Aspergillus oryzae RNase T1; shares compounds with TPT1 inhibitor; RNase T1 cleavage, fluorescence polarization, 1536-well; inhibition, % at 5 µM; actives 83% (n = 2,400); AID 2153;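 active means inhibition above the solvent-only control well mean plus 3 SD, limit set per screening run, cut at about 23% in these data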;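 further: plate controls were DMSO wells with enzyme for no effect and wells without RNase T1 for full effect; inhibitors block cleavage so intact labeled substrate keeps polarization high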
IDE cell inh cf = confirmation of human insulin-degrading enzyme inhibitors in cells | shares compounds with IDE inh | HEK cells, FAbetaB cleavage, fluorescence polarization | inhibition, % at 5.59 µM | actives 51% (n = 1,200) | AID 435028;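 active means mean inhibition across triplicate wells above the cutoff set by the earlier primary insulin-degrading enzyme screen, cut at about 16% in these data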;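 further: 0% = DMSO wells and 100% = 60 µM reference IDE inhibitor Ii1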
HEK293 tox = kills HEK cells in IDE inhibitor counter-screen | shares compounds with IDE inh | HEK293 cytotoxicity, ATP luminescence | inhibition, % at 5.59 µM | actives 28% (n = 1,200) | AID 449730; in the data active means inhibition above about 22%;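 further: 0% = vehicle wells and 100% = reference cytotoxic drug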
IDE FP artifact = counter-screen for IDE inhibitors: fluorescent artifacts | shares compounds with IDE inh | FP counterscreen for fluorescent artifacts, IDE probe project | IC50, µM | 30 tested, under 10 active | AID 588718
HNF4A confirm = change in binding of human HNF4 alpha to DNA, retest. AID 1224897. activity change, % at 12.5 µM. actives 99% (n = 210). HNF4A-FITC DNA binding, fluorescence polarization, 1 h. shares compounds with HNF4A DNA FP
The depositor's hits bear a star; . = not tested or not shown. Unless noted, how the calls were made is not given here.

SMILES	HNF4A DNA FP	CSN inh	TPT1 inhibitor	IDE cell activ	Rpn11 inh	IDE inh	IDE cell inh cf	HEK293 tox	others
O=C(O)CN1C(=O)C=CC1=O	-5	3	.	.	3	.	.	.
COc1ccc(-c2csc(Nc3ccc(S(N)(=O)=O)cc3)n2)cc1	6	4	2	-6	7	13	.	.
COc1ccc(S(=O)(=O)Nc2nc3ccccc3nc2Nc2ccc3c(c2)OCO3)cc1	.	.	2	.	.	-8	.	.
Cc1cc(C)c([N+](=O)[O-])cc1NCC(=O)N1CCN(c2ccccc2)CC1	1	-5	-2	-10	26	22*	7	3
COCn1c(-c2cccc(Br)c2)nc2ccccc21	0	1	1	-14	-9	17*	0	19
CCCN1C(=O)/C(=C/c2ccc(C)o2)SC1=Nc1ccc(OC)cc1	-1	8	-2	5	-1	8	.	.
CC(C)CNC(=O)[C@H]1N2C(=O)c3ccccc3C2SC1(C)C (stereo not given in full)	2	-2	-4	-4	0	0	.	.
CCOc1ccc2cc(/C=C/C(=O)c3ccco3)c(Cl)nc2c1	34*	33	37*	5	.	1	.	.	TPT1 inh confirm=57*;RNase T1 counter=68*;HNF4A confirm=36*
O=c1c2ccccc2c(/C=N/c2nnc(Cc3ccccc3)s2)c(O)n1-c1ccc(Cl)cn1	86*	41*	25*	2	.	0	.	.	TPT1 inh confirm=154*;RNase T1 counter=146*;HNF4A confirm=95*
Cc1cc2nc(/C(C#N)=C\c3ccc(-c4ccccc4C(=O)O)o3)[nH]c2cc1C	148	118	138*	-124	.	31*	134*	8	TPT1 inh confirm=145*;RNase T1 counter=136*
N#C/C(=C\c1ccc(-c2ccccc2C(=O)O)o1)c1nc2ccccc2[nH]1	44*	24	95*	-38	.	31*	53*	4	TPT1 inh confirm=117*;RNase T1 counter=121*;HNF4A confirm=91*
CC(=O)c1c(C)[nH]c(C(=O)Nc2ccc(C)cc2Br)c1C	-4	2	-2	-3	2	7	.	.
COC(=O)/C=C1\OC(c2ccccc2)c2ccccc21 (stereo not given)	2	5	.	.	.	.	.	.
COc1ccccc1C(=O)NCCC(=O)NC(C)c1ccc(-n2ccnc2)cc1 (stereo not given)	0	4	-2	2	3	3	.	.
CCOc1ccc(N2C(=O)S/C(=C\c3ccc(O)c(OC)c3)C2=O)cc1	11	5	66*	-11	16	19*	20*	7	TPT1 inh confirm=48*;RNase T1 counter=58*
NC(Cc1ccc(C(F)(F)F)cc1)c1csc(Nc2ccc(C(=O)c3ccccc3)cc2)n1 (stereo not given)	-2	4	.	.	2	.	.	.
CCOc1cc(C(=O)Nc2cccc(OCC(=O)N3CCOCC3)c2)cc(OCC)c1OCC	1	4	0	6	2	-1	.	.
CC(=O)N1CCOc2ccc(S(=O)(=O)NCCc3cccc(C)c3)cc21	2	-7	-2	-5	-8	-1	.	.
CSc1ccccc1NC(=O)COC(=O)CCc1ccccc1	2	-2	-2	2	-2	-1	.	.
Cc1ccc(NC(=O)Cn2c(C)cc(C)c(C#N)c2=O)c(Cl)c1	1	3	-4	-7	-12	7	.	.
COc1ccc(C(=O)/C=C/c2cn(CC(O)CN3CCOCC3)c3ccccc23)cc1 (stereo not given)	42*	22	51*	3	.	9	.	.	TPT1 inh confirm=45*;RNase T1 counter=57*;HNF4A confirm=75*
COc1ccc(/C=C/C(=O)C2C(=O)C=C(C)OC2=O)cc1O (stereo not given)	0	4	25*	-12	-2	28*	9	20	TPT1 inh confirm=18;RNase T1 counter=30*
COc1ccc(C2CC(c3cccs3)=NN2c2ccc(C=O)cc2)cc1 (stereo not given)	.	.	65*	.	.	30*	19*	14	TPT1 inh confirm=67*;RNase T1 counter=72*
Cn1sc2ccccc2c1=O	0	-5	.	.	-3	.	.	.
CSc1cccc(N2CC(C(=O)Nc3ccccc3N3CCCC3)CC2=O)c1 (stereo not given)	5	0	-2	-4	4	16*	6	7
SMILES	HNF4A DNA FP	CSN inh	TPT1 inhibitor	IDE cell activ	Rpn11 inh	IDE inh	IDE cell inh cf	HEK293 tox	others
CN1CCc2c(sc(N)c2C(=O)O)C1	-3	-3	-15	-1	-1	3	.	.
COc1cc2cc(C(=O)N/N=C/c3ccccc3Cl)[nH]c2cc1OC	-4	3	-2	-12	-2	17*	5	17
Cc1ccc2nc(/C(C#N)=C\c3ccc(N4CCOCC4)o3)[nH]c2c1	136	-10	139*	-139	.	48*	26*	27*	TPT1 inh confirm=149*;RNase T1 counter=136*
CCOc1cc(/C=C2\N=C3CCCCCN3C2=O)ccc1O	49*	58*	43*	-11	.	6	.	.	TPT1 inh confirm=58*;RNase T1 counter=60*;HNF4A confirm=71*
COc1ccc2c(n1)Sc1nc3ccccc3nc1N2	32	31	41*	-35	.	28*	55*	12	TPT1 inh confirm=56*;RNase T1 counter=64*
NC(=O)C(NN=C(c1ccccc1)c1ccccc1)c1ccccc1 (stereo not given)	3	-7	.	.	1	.	.	.
O=C(NC(=S)NCCCN1CCOCC1)c1ccc([N+](=O)[O-])cc1	0	-1	-1	1	-5	7	.	.
COc1ccc(NC(=O)c2cc(-c3ccccc3)nc3c2cnn3C(C)C)c(OC)c1	3	-4	.	3	2	-3	.	.
CCC(CO)[n+]1c(C)cc(/C=C2\Sc3ccccc3N2Cc2ccccc2)cc1C (stereo not given)	13	11	127*	-37	.	43*	54*	100*	TPT1 inh confirm=131*;RNase T1 counter=134*
Cc1ccnn1CCC(=O)O	0	-4	2	-1	0	1	.	.
COc1cc(OC)cc(C(=O)c2c(C)c(C#N)c3ccccn23)c1	-3	3	.	1	-6	.	.	.
NC(=O)Cc1ccc(C(=O)CSc2nnc(-c3ccncc3)n2C2CC2)s1	-10	34	.	-3	5	1	.	.
